High-throughput results as filed in PubChem.
OXTR potentiator: human OXTR potentiators, primary screen, fluorescence, CHO-OTR cells, Fluo-8 calcium; Oxytocin receptor (Homo sapiens), P30559; 320,000 compounds, 0.061% hits; Fluo-8 calcium fluorescence, potentiator mode; 0% = oxytocin EC15, 100% = EC100; AID 2445, 2010; activation, % at 3 µM;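 active means activation above that plate's cutoff, the mean activation of tested compounds plus 3 SD, cut at about 6.6% in these data, passing the limit was not always enough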
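Assay system: CHO-OTR cells, human receptor / Also added: oxytocin at about EC15, sub-maximal agonist stimulus / Dosing: single dose, 3.0 µM nominal final compound concentration / Incubation: 6 min pre-incubation, 100 s read / Technique: Fluo-8 calcium dye fluorescence / Read-out: % activation vs EC15 and EC100 oxytocin / Benchmarks: EC15 oxytocin low, 75 nM oxytocin high / Replicates: singlicate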
zfTRPN1 agonist: zebrafish TRPN1 channel agonists, primary screen, cell-based, HEK293, calcium fluorescence | AID 1424, 2008 | HEK293 zebrafish TRPN1-YFP, Fluo-8 calcium fluorescence; 100% = response to 87 µM carbachol | activation, % at 3 µM | 220,000 compounds, 0.18% hits | transient receptor potential cation channel N1 (TRPN1/NompC), Danio rerio;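 active means activation above its plate's cutoff, the mean activation of test wells on that plate plus 3 SD, cut at about 19% in these data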
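Material – zebrafish TRPN1-YFP in HEK293 cells · Doses – 3 µM single point · Schedule – dye 1 h 37 °C plus 30 min RT · Signal – Fluo-8 calcium fluorescence, excitation 470-495 nm, emission 515-575 nm · Read-out – % activation versus carbachol response · Control set – carbachol high, DMSO low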
OXTR agonist: human OXTR agonists, primary screen, fluorescence, CHO-OTR cells, Fluo-8 calcium; activation, % at 3 µM; Oxytocin receptor (Homo sapiens), P30559; 320,000 compounds, 0.32% hits; AID 2435, 2010; Fluo-8 calcium fluorescence; normalized: DMSO 0%, oxytocin 100%;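 active means activation above the mean of all tested compounds plus 3 SD, cutoff set per screening run, cut at about 20% in these data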;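 further: peak over basal fluorescence ratio from a 100 s FLIPR kinetic read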
TRPML3 ag: human TRPML3 channel agonists, primary screen, cell-based, HEK293 TRPML3-YFP, Fluo-8 calcium fluorescence, 3 µM; Mucolipin-3 (Homo sapiens), Q8TDD5; 100% = the carbachol control signal; activation, % at 3 µM; 220,000 compounds, 0.29% hits; AID 1448, 2008;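 active means activation above its plate's cutoff, the mean activation of the plate's test wells plus 3 SD, cut at about 12% in these data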
Target sequence (Q8TDD5 whole entry, looked up): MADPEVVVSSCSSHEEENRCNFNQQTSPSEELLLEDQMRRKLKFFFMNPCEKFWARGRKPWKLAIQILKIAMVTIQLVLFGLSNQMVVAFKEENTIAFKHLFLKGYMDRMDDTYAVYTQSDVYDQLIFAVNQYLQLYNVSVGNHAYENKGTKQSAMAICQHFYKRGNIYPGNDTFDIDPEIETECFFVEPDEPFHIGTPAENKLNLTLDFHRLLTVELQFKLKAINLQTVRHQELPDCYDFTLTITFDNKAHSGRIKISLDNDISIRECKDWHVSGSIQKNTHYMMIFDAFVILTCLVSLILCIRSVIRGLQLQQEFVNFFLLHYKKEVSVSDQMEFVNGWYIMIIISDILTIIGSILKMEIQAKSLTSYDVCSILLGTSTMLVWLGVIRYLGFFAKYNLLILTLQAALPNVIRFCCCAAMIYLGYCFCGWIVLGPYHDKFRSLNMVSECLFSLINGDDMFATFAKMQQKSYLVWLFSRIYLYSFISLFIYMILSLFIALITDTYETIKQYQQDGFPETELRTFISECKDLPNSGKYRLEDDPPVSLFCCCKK
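system = HEK293 cells stably carrying human TRPML3-YFP | doses = one concentration, 3 µM nominal, 0.3% DMSO | timing = dye loading 1 h 37 °C then 30 min ambient, 125 s read | detection = Fluo-8 calcium dye fluorescence, ex 470-495, em 515-575 nm | benchmarks = high control carbachol 87 µM, low control DMSO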
V1aR counter: agonists of human V1a receptor, primary screen, counter-screen for OXTR agonist project, fluorescence, CHO-V1R cells. Fluo-8 calcium fluorescence, agonist mode; 0% DMSO, 100% 3 nM vasopressin. activation, % at 3 µM. 320,000 compounds, 0.25% hits;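 active means activation above the mean activation of all tested compounds plus 3 SD, per screening run, cut at about 20% in these data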;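 further: signal is peak over basal fluorescence ratio across a 100 second FLIPR read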
TRPN1 counter: zebrafish TRPN1 channel agonists, counter-screen for TRPML3 agonist project, cell-based, HEK293 TRPN1-YFP, Fluo-8 calcium. shares compounds with TRPML3 ag. Fluo-8 calcium fluorescence; scaled: carbachol wells 100%, DMSO wells 0%. activation, % at 3 µM. 310 compounds, 10% hits. AID 1525, 2009;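 active means mean activation over replicates above a set limit taken from the earlier TRPN1 channel primary screen, cut at about 19% in these data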
TRPML3 confirm: human TRPML3 channel agonists, confirmation, cell-based, HEK293 TRPML3-YFP, Fluo-8 calcium, triplicate | shares compounds with TRPML3 ag | AID 1526, 2009 | Fluo-8 calcium fluorescence; 100% set by carbachol, 0% by DMSO | activation, % at 3 µM | 310 compounds, 80% hits;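 active means activation above a set limit derived from the earlier primary screen, cut at about 12% in these data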
Each line names hits and unclear results; the compound was inactive in the other large screens (follow-up assays come after a bar, where shown). Only some compounds are listed: those with a hit (about 0.55% of all), similar ones and a draw of the others.

COc1ccc(S(=O)(=O)N2CCCCC2)cc1C(C)C	TRPML3 ag 74.2 | TRPN1 counter inactive | TRPML3 confirm 138.3
O=C1c2ccccc2CCCC12N=NCC2c1cccc2ccccc12 (configuration not stated)	TRPML3 ag 56.1 | TRPN1 counter inactive | TRPML3 confirm 66.9
O=C(NCc1ccccc1Cl)C1=CC=CN2CCS(=O)(=O)N=C12	none (no result: zfTRPN1 agonist, TRPML3 ag)
O=C(COc1ccc(-c2nnco2)cc1)NCc1ccccc1Cl	none
COc1ccc(S(=O)(=O)N2CCCCCC2)cc1N(C)S(=O)(=O)c1ccccc1	TRPML3 ag 70.0 | TRPN1 counter inactive | TRPML3 confirm 74.3
CC1=CC(=O)C(C(C)C)=C/C1=N/OS(=O)(=O)c1ccccc1	TRPML3 ag 19.4 | TRPN1 counter inactive | TRPML3 confirm 22.7
Cc1nc(NC(=O)c2csc3ccccc23)sc1C	TRPML3 ag 17.8 | TRPN1 counter inactive | TRPML3 confirm 28.1
O=c1cc(C(F)(F)F)[nH]c2c(C(F)(F)F)cccc12	TRPML3 ag 14.6 | TRPN1 counter 29.0 | TRPML3 confirm 12.5
Cc1cc(=O)c2cccc(Br)c2[nH]1	none
Cc1noc(C)c1COC(=O)c1cccc(S(=O)(=O)N2CCCCCC2)c1	TRPML3 ag 13.0 | TRPN1 counter inactive | TRPML3 confirm 17.8
CC(C)Oc1ccc(/C=N/NC(=O)C(CSCc2ccccc2)NC(=O)c2ccc([N+](=O)[O-])cc2)cc1 (configuration not stated)	TRPML3 ag 52.9 | TRPN1 counter inactive | TRPML3 confirm 78.2
CCOc1ccccc1N1CCN(S(=O)(=O)c2ccc(Cl)s2)CC1	TRPML3 ag 37.5 | TRPN1 counter inactive | TRPML3 confirm 27.0
COC(=O)CSc1nc(-c2ccc(F)cc2)cc(C(F)(F)F)n1	none
O=C(/C=C/c1cccs1)Nc1ccc([N+](=O)[O-])cc1	none
Cc1cc(N2CCOCC2)nc(NCc2ccccc2)n1	TRPML3 ag 15.9 | TRPN1 counter 20.7 | TRPML3 confirm 15.2
C[C@H](CCC(=O)O)[C@H]1CC[C@H]2[C@@H]3[C@H](O)C[C@@H]4C[C@H](O)CC[C@]4(C)[C@H]3CC[C@]12C	none (no result: zfTRPN1 agonist, TRPML3 ag)
CC(NC(=S)Nc1cccc(C(F)(F)F)c1)C(C)(C)C (configuration not stated)	TRPML3 ag 12.0 | TRPN1 counter inactive | TRPML3 confirm inactive
CCOC(=O)CSc1nc2c(sc(=S)n2-c2ccccc2OC)c(=O)n1Cc1ccco1	TRPML3 ag 40.4 | TRPN1 counter inactive | TRPML3 confirm 59.0
CC[C@@]1(C(=O)OC)N[C@H](CN(C)C(=O)c2ccc(F)cc2)[C@@H]2C(=O)N(C)C(=O)[C@@H]21	none (no result: zfTRPN1 agonist, TRPML3 ag)
O=C(NCc1cccc(Cl)c1)c1cccc(S(=O)(=O)N2CCCC2)c1	none (no result: zfTRPN1 agonist, TRPML3 ag)
CCOC(=O)CN1C(=O)NC(C)(c2ccc(OC(F)F)cc2)C1=O (configuration not stated)	none
Cc1ccc(C(=O)CSC2=C(C#N)C(c3ccco3)CC(=O)N2)c(C)c1 (configuration not stated)	OXTR agonist 51.5, TRPML3 ag 15.8, V1aR counter 52.8 | TRPN1 counter inactive | TRPML3 confirm inactive
CCCC(=O)Oc1c(S(=O)(=O)c2ccc(C)cc2)c(C)nn1C(C)(C)C	TRPML3 ag 25.7 | TRPN1 counter inactive | TRPML3 confirm 84.5
COc1cc(/C=C2\SC(=S)N(NC(=O)c3ccncc3)C2=O)ccc1O	none
C[C@H](CO)N1C[C@H](C)[C@@H](CN(C)CC2CCCCC2)Oc2c(NC(=O)Cc3ccccc3)cccc2C1=O	none (no result: zfTRPN1 agonist, TRPML3 ag)
Cc1ccc(C2=CC(c3ccc(N(C)C)cc3)n3nnnc3N2)cc1 (configuration not stated)	TRPML3 ag 17.7 | TRPN1 counter inactive | TRPML3 confirm inactive
Nc1nonc1NC(=O)NN=C1CCCCC1	none
Cc1cc(N2CCOCC2)nc(N)n1	TRPML3 ag 11.8 | TRPN1 counter inactive | TRPML3 confirm inactive
CCN(C(=O)c1cnc(OC)cc1C(F)(F)F)c1ccc(Cl)cc1Cl	TRPML3 ag 39.3 | TRPN1 counter inactive | TRPML3 confirm 47.0
C=C(C)CN1CCN(S(=O)(=O)c2ccc(C)c(N(C)S(=O)(=O)c3ccc(C)cc3)c2C)CC1	TRPML3 ag 59.8 | TRPN1 counter inactive | TRPML3 confirm 77.7
COc1ccc2c(c1)C(C)CC(C)(C)N2C(=O)CSc1nc2ccccc2s1 (configuration not stated)	TRPML3 ag 18.5 | TRPN1 counter inactive | TRPML3 confirm 33.2
O=C(C/C=N\OCc1ccc([N+](=O)[O-])cc1)Nc1ccccc1	none
CSCCC(NC(=O)c1ccco1)C(=O)N1CC=C(c2ccccc2)CC1 (configuration not stated)	none (no result: zfTRPN1 agonist, TRPML3 ag)
COc1ccc(C2C(C(C)=O)=C(C)N=c3s/c(=C\c4cc(C)n(C)c4C)c(=O)n32)c(OC)c1 (configuration not stated)	OXTR agonist 34.9, TRPML3 ag 15.6, V1aR counter 39.5 | TRPN1 counter 28.4 | TRPML3 confirm 17.8
COc1cccc(NC(=O)c2nnn(CC(=O)Nc3cc(C)cc(C)c3)c2N)c1	none (no result: zfTRPN1 agonist, TRPML3 ag)
O=C(COC(=O)c1ccccc1NCCO)NCC1CCCCC1	none (no result: zfTRPN1 agonist, TRPML3 ag)
CCCN1C(=O)/C(=C/c2c(NCCCOCC)nc3c(C)cccn3c2=O)SC1=S	none (no result: OXTR potentiator, OXTR agonist, V1aR counter)
COc1ccc(C(=O)N(NC(=O)Oc2ccccc2)C(C)(C)C)cc1	TRPML3 ag 13.3 | TRPN1 counter inactive | TRPML3 confirm inactive
CCOc1cc(S(=O)(=O)N2CCCCCC2)ccc1F	TRPML3 ag 15.2 | TRPN1 counter inactive | TRPML3 confirm 22.1
CCC(O)c1nc2ccccc2n1CCc1ccccc1 (configuration not stated)	none (no result: zfTRPN1 agonist, TRPML3 ag)
COc1ccc(S(=O)(=O)N2CCCCCC2)cc1C(=O)OCc1c(C)noc1C	TRPML3 ag 29.9 | TRPN1 counter inactive | TRPML3 confirm 13.7
O=c1cc(C(F)(F)F)[nH]c2ccc(OC(F)(F)F)cc12	TRPML3 ag 11.8 | TRPN1 counter 26.4 | TRPML3 confirm inactive
